Tests used:
Type in all cases: functional
Aspergillus terreus [1] = experiment: Metabolic activity of Aspergillus terreus at 8 ug/ml by XTT assay relative to control
Summary of the method: (§1)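 Optimized XTT read-out (100 μg/ml XTT, 6.25 μM menadione, 2 h at 37°C) applied after 48 h caspofungin exposure. Percent metabolic activity in the 8 μg/ml well, calculated as background-corrected absorbance (450/630 nm) relative to the drug-free control. Compared within each species against the value at the concentration giving the lowest activity.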

Aspergillus terreus [2] = experiment: Metabolic activity of Aspergillus terreus at 0.5 ug/ml after 2 hrs by XTT assay relative to control
Summary of the method: (§2)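 Wells from the 48 h caspofungin microdilution (0.008 to 8 μg/ml) were read right after microscopic MEC reading. XTT plus menadione was added to final 100 μg/ml XTT and 6.25 μM menadione, then incubated 2 h at 37°C and shaken. Absorbance read at 450 nm with 630 nm reference. Percent metabolic activity = background-subtracted drug well / background-subtracted drug-free control × 100. Triplicate.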

Aspergillus flavus [3] = experiment: Metabolic activity of Aspergillus flavus at 8 ug/ml by XTT assay relative to control; summary of the method: as §1
Aspergillus terreus [4] = experiment: Metabolic activity of Aspergillus terreus at 1 ug/ml after 2 hrs by XTT assay relative to control; summary of the method: as §2
Aspergillus terreus [5] = experiment: Metabolic activity of Aspergillus terreus determined as X-MEC relative to control
Summary of the method: (§3)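 X-MEC: lowest caspofungin concentration whose percent metabolic activity (optimized XTT, 100 μg/ml XTT, 6.25 μM menadione, 2 h, after 48 h incubation) is at or below a species-specific cutoff. Cutoffs were tested in 5% steps around the species median activity at the microscopic MEC and chosen for best ±1 dilution agreement with the microscopic MEC.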

Aspergillus fumigatus [6] = experiment: Metabolic activity of Aspergillus fumigatus at 0.75 ug/ml after 2 hrs by XTT assay relative to control; summary of the method: as §2
Aspergillus flavus [7] = experiment: Metabolic activity of Aspergillus flavus at 2 ug /ml after 2 hrs by XTT assay relative to control; summary of the method: as §2
Aspergillus terreus [8] = experiment: Antifungal activity against Aspergillus terreus after 48 hrs; conditions: read-out: MEC
Summary of the method: (§4)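 Broth microdilution following CLSI M38-A in RPMI 1640 with l-glutamine, no bicarbonate, buffered to pH 7.0 with 0.165 M MOPS. Caspofungin twofold dilutions, 0.008 to 8 μg/ml final. Inoculum 2.5 × 10⁴ conidia/ml of clinical isolates. Incubation 37°C for 48 h. MEC read microscopically as the lowest concentration giving short, stubby, highly branched hyphae. Run in triplicate.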

Aspergillus flavus [9] = experiment: Antifungal activity against Aspergillus flavus after 48 hrs; conditions: read-out: MEC; summary of the method: as §4
Aspergillus flavus [10] = experiment: Metabolic activity of Aspergillus flavus at 0.25 ug /ml using after 2 hrs by XTT assay relative to control; summary of the method: as §2
Aspergillus fumigatus [11] = experiment: Metabolic activity of Aspergillus fumigatus at 0.5 ug/ml after 2 hrs by XTT assay relative to control; summary of the method: as §2
Aspergillus flavus [12] = experiment: Metabolic activity of Aspergillus flavus determined as X-MEC relative to control; summary of the method: as §3
Aspergillus fumigatus [13] = experiment: Metabolic activity of Aspergillus fumigatus by XTT assay relative to control; summary of the method: as §2
Aspergillus fumigatus [14] = experiment: Antifungal activity against Aspergillus fumigatus after 48 hrs; conditions: read-out: MEC; summary of the method: as §4
Aspergillus fumigatus [15] = experiment: Metabolic activity of Aspergillus fumigatus at 8 ug/ml by XTT assay relative to control; summary of the method: as §1
Aspergillus terreus [16] = experiment: Metabolic activity of Aspergillus terreus by XTT assay relative to control; summary of the method: as §2
Aspergillus fumigatus [17] = experiment: Metabolic activity of Aspergillus fumigatus determined as X-MEC relative to control; summary of the method: as §3

CC[C@H](C)C[C@H](C)CCCCCCCCC(=O)N[C@H]1C[C@@H](O)[C@@H](NCCN)NC(=O)[C@@H]2[C@@H](O)CCN2C(=O)[C@H]([C@H](O)CCN)NC(=O)[C@H]([C@H](O)[C@@H](O)c2ccc(O)cc2)NC(=O)[C@@H]2C[C@@H](O)CN2C(=O)[C@H]([C@@H](C)O)NC1=O [CASPOFUNGIN]
Activity (Aspergillus terreus [1]): 57% | Activity (Aspergillus terreus [2]): 53% | Activity (Aspergillus flavus [3]): 20% | Activity (Aspergillus terreus [4]): 38% | Activity (Aspergillus terreus [5]): 65% | Activity (Aspergillus fumigatus [6]): 28% | Activity (Aspergillus flavus [7]): 17% | minimal effective concentration (Aspergillus terreus [8]): 0.5 µg/mL | minimal effective concentration (Aspergillus flavus [9]): 0.25 µg/mL | Activity (Aspergillus flavus [10]): 25% | Activity (Aspergillus fumigatus [11]): 42% | Activity (Aspergillus flavus [12]): 40% | MMC (Aspergillus fumigatus [13]): 0.75 µg/mL | minimal effective concentration (Aspergillus fumigatus [14]): 0.5 µg/mL | Activity (Aspergillus fumigatus [15]): 51% | MMC (Aspergillus terreus [16]): 1 µg/mL | Activity (Aspergillus fumigatus [17]): 60%

— ChEMBL document CHEMBL1142064, “Concentration-dependent effects of caspofungin on the metabolic activity of Aspergillus species” (2007)
